This is an account of results in publication PMC5590101 (Journal of medicinal chemistry, 2016).

One may read the IC50 as the midpoint of a concentration-inhibition curve. Broadly, the GI50 is the concentration giving 50% growth inhibition. A low value points to more potent growth inhibition.

The test system of test [1] is HeLa cells. The test can be described thus: Cell cycle distribution by flow cytometry. The conditions noted are these: 18 h, five-times the IC50. Format: cell-based. (A flow cytometer gives signals particle by particle.)
Test [2] has as its system microtubules in A-10 cells. The test is described as follows: Microtubule depolymerization in A-10 cells. The conditions noted are these: for microtubule depolymerization activity: tested up to 10 µM; for fold more potent than (±)-1·HCl, microtubule depolymerizing effects: relative to lead (±)-1·HCl; for fold lower microtubule depolymerizing potency than 3: relative to compound 3. It counts as cell-based, rat.

Test [3] relates to MDA-MB-435 cells. The test is described as follows: SRB antiproliferative assay, MDA-MB-435. It counts as cell-based. The conditions noted are these: for IC50: Homo sapiens, MDA-MB-435, read-out: IC50 ± SD MDA-MB-435; for fold more potent than (±)-1·HCl, antiproliferative activity (MDA-MB-435): relative to lead (±)-1·HCl; for fold lower antiproliferative potency than 3: MDA-MB-435, relative to compound 3. Background: Sulforhodamine B stains cellular protein and so reports cell mass.

Test [4] deals with SK-OV-3. The test can be described thus: SRB antiproliferative assay, SK-OV-3. Format: cell-based. The conditions noted are these: SK-OV-3 and SK-OV-3 MDR1-M6/6 cell lines.
In test [5] the test system is HeLa. The test is described as follows: SRB antiproliferative assay, HeLa. It counts as cell-based.
For test [6], the system named is MDA-MB-435 xenografts. The test is described as follows: MDA-MB-435 flank xenograft model. Format: in vivo, nude mice. The following applies: ip, 60 mg/kg days 0 and 2, 50 mg/kg day 8; vs untreated control. The essentials: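 Nude mice bilaterally implanted sc in the flank with MDA-MB-435 tumour fragments; dosing began once tumours reached ~200 mm3. Test compound was given ip in PBS containing <5% (v/v) 50:50 Cremophor/DMSO. […] Tumour volumes and body weights were recorded 2–3 times weekly. Final volumes were compared with untreated controls by one-way ANOVA with Dunnett's test.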

Test [7] concerns NCI 60-cell line panel. The test can be described thus: NCI cancer cell line panel. Format: cell-based.
Test [8] relates to IGROVI. The test is described as follows: NCI panel growth inhibition, IGROVI. It counts as cell-based.
The target in test [9] is Bovine brain tubulin (Bos taurus, UniProt P81947+Q6B856). The test is described as follows: Inhibition of tubulin assembly. It counts as biochemical. The following applies: for fold more potent than (±)-1·HCl, tubulin assembly: relative to lead (±)-1·HCl.
Chain of Bovine brain tubulin (Q6B856 whole entry): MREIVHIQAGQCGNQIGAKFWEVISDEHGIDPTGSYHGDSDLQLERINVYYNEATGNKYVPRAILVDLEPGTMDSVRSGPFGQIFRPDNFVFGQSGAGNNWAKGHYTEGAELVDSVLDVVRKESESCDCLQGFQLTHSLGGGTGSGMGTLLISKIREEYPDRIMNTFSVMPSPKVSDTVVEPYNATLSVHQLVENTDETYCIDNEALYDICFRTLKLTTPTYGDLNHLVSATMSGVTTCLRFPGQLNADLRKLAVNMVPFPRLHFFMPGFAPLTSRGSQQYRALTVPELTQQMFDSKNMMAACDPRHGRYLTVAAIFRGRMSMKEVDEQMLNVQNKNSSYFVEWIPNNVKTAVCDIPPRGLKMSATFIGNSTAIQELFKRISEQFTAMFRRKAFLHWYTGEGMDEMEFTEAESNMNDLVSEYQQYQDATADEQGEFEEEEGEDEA
Chain of Bovine brain tubulin (P81947 whole entry): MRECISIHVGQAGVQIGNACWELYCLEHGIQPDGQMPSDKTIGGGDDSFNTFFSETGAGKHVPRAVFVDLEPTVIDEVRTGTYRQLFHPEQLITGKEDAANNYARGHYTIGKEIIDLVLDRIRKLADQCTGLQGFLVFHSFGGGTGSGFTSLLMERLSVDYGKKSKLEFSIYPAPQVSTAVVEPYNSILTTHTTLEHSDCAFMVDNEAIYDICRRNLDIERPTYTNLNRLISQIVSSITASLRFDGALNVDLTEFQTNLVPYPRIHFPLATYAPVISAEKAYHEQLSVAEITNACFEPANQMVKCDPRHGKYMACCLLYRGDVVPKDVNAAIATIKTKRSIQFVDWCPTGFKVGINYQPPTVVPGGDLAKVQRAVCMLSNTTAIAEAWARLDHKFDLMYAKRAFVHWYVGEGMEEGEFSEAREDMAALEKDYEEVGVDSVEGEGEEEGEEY
The subject of test [10] is HeLa WTβIII. The test is described as follows: SRB antiproliferative assay, βIII-tubulin expressing HeLa WTβIII. It counts as cell-based. The conditions noted are these: Homo sapiens, read-out: IC50 ± SD HeLa WTβIII.

“Also recorded” adds a separate entry of the source.

As for `COc1ccc(/C=C\c2cc(OC)c(OC)c(OC)c2)cc1O` [CA-4, combretastatin A-4], the “accumulation of cells in G2/M” value in test [1] was “significant accumulation of cells in G2/M”.

For the compound `COc1ccc(Nc2ncnc3occ(C)c23)cc1` [Compound 2, N-(4-Methoxyphenyl)-5-methylfuro[2,3-d]pyrimidin-4-amine], the “microtubule depolymerization activity” value in test [2] was “inactive; also recorded: essentially devoid of activity”.

For `COc1ccc(N(C)c2ncnc3occ(C)c23)cc1` [Compound 3, N-(4-Methoxyphenyl)-N,5-dimethylfuro[2,3-d]pyrimidin-4-amine], in test [2], the “fold more potent than (±)-1·HCl, microtubule depolymerizing effects” value worked out at 2.3 fold. Further, in test [3], the IC50 turned out to be 4.3 ± 0.3 nM and the “fold more potent than (±)-1·HCl, antiproliferative activity (MDA-MB-435)” value (“fold more potent than (±)-1·HCl … (MDA-MB-435)” for short) is listed as “about 4 fold”. For the same compound, in test [4], the “fold higher potency than (±)-1·HCl” value stood at 5 fold. The “fold better activity than (±)-1·HCl” value in test [5] (HeLa and HeLa WT βIII cell lines) is on record as 4 fold. Moreover, in test [1], the “accumulation of cells in G2/M” value is “significant accumulation of cells in G2/M”. In [6], the “antitumor effect (tumor growth)” value was “statistically significant antitumor effects; also recorded: statistically significant inhibition of tumor growth; also recorded: significantly inhibited tumor growth”. The GI50 in test [7] was under 10 nM. This compound yielded a concentration for 50% growth inhibition (GI50) in test [8] of under 10 nM.

For the compound `CCN(c1ccc(OC)cc1)c1ncnc2occ(C)c12` [Compound 4, N-Ethyl-N-(4-methoxyphenyl)-5-methylfuro[2,3-d]pyrimidin-4-amine], in [2], the “fold lower microtubule depolymerizing potency than 3” value worked out at 2 fold and the “fold more potent than (±)-1·HCl, microtubule depolymerizing effects” value is “equipotent”. For the same compound, in [3], the IC50 turned out to be 8.1 ± 0.5 nM and the “fold more potent than (±)-1·HCl … (MDA-MB-435)” value is reported as 1.4–2.1 fold. In test [9], the “fold more potent than (±)-1·HCl, tubulin assembly” value is “about 2 fold”. In addition, in test [1], the “accumulation of cells in G2/M” value is on record as “significant accumulation of cells in G2/M”.

For the compound `COc1ccc(N(c2ncnc3occ(C)c23)C(C)C)cc1` [Compound 5, N-Isopropyl-N-(4-methoxyphenyl)-5-methylfuro[2,3-d]pyrimidin-4-amine], the “microtubule depolymerization activity” value in [2] is “ineffective”. The IC50 in [3] was determined as 504 ± 28 nM. In [3] (antiproliferative, relative to N-Et analogue 4), the “fold less potent (IC50) than 4” value was determined as 60 fold.

Regarding `CCCN(c1ccc(OC)cc1)c1ncnc2occ(C)c12` [Compound 6, N-(4-Methoxyphenyl)-5-methyl-N-propylfuro[2,3-d]pyrimidin-4-amine], the half-inhibitory concentration (IC50) in test [3] turned out to be 27.3 ± 4.5 nM. For the same compound, in test [9], the “fold more potent than (±)-1·HCl, tubulin assembly” value is “about 2 fold”.

On to `CCCCN(c1ccc(OC)cc1)c1ncnc2occ(C)c12` [Compound 7, N-Butyl-N-(4-methoxyphenyl)-5-methylfuro[2,3-d]pyrimidin-4-amine], for which, in test [3], the IC50 is 100 ± 6.5 nM. Moreover, the “fold more potent than (±)-1·HCl, tubulin assembly” value in test [9] is given as “about 2 fold”.

In the case of `CCc1ccc(N(C)c2ncnc3occ(C)c23)cc1` [Compound 8, N-Methyl-N-(4-ethylphenyl)-5-methylfuro[2,3-d]pyrimidin-4-amine], the “fold lower microtubule depolymerizing potency than 3” value in test [2] worked out at 30 fold. Further, in test [3], the IC50 is 183 ± 13 nM and the “fold lower antiproliferative potency than 3” value was found to be 43 fold.

On to `CSc1ccc(N(C)c2ncnc3occ(C)c23)cc1` [Compound 9, N,5-Dimethyl-N-(4-(methylthio)phenyl)furo[2,3-d]pyrimidin-4-amine], for which, in [2], the “fold lower microtubule depolymerizing potency than 3” value worked out at 2 fold and the “fold more potent than (±)-1·HCl, microtubule depolymerizing effects” value was “equipotent”. For the same compound, in [3], the IC50 turned out to be 12.3 ± 0.9 nM; the “fold lower antiproliferative potency than 3” value is recorded as 3 fold; the “fold more potent than (±)-1·HCl … (MDA-MB-435)” value is reported as 1.4–2.1 fold. Moreover, the “fold better than 3, tubulin assembly IC50” value in test [9] (relative to compound 3) was 3 fold.

With `CC(=O)O[C@H]1C(=O)[C@@]2(C)[C@H]([C@H](OC(=O)c3ccccc3)[C@]3(O)C[C@H](OC(=O)[C@H](O)[C@@H](NC(=O)c4ccccc4)c4ccccc4)C(C)=C1C3(C)C)[C@]1(OC(C)=O)CO[C@@H]1C[C@@H]2O` [paclitaxel], the IC50 in test [5] (Homo sapiens, HeLa, read-out: IC50 ± SD HeLa) was 2.8 ± 0.36 nM; in test [10], 24 ± 3 nM.
